Screening results: PubChem, several laboratories
GASC-1 inh – inhibitors of human GASC-1 (JMJD2C) demethylase. Q9H3R0. GST-JMJD2C(1-420) H3K9me3 demethylation, DELFIA europium. inhibition, % at 2.35 µM. actives 0.069% (n = 330,000). AID 2099;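 active = more than half of a compound's replicate wells show inhibition beyond 50%, single wells judged on their own value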;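 note: signal counts dimethyl H3K9 product captured on neutravidin plate; 0% = median of DMSO wells and 100% = 0.3 times that DMSO median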
GalR3 antag – antagonists of human GalR3; actives 0.44% (n = 360,000); HEK293 GalR3-CNG cAMP membrane potential fluorescence; galR3 body fused to GalR1 C-terminus; inhibition, % at 3 µM; AID 651719;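 active = inhibition above the screen-wide average plus 3 SD, cut at about 13% in these data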;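 note: forskolin and galanin both at EC90 stimulate the cells; cAMP rise reported by CNG channel membrane potential dye signal; 0% = forskolin plus galanin with DMSO and 100% = forskolin alone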
Target sequence (O60755 1-299 limits assumed): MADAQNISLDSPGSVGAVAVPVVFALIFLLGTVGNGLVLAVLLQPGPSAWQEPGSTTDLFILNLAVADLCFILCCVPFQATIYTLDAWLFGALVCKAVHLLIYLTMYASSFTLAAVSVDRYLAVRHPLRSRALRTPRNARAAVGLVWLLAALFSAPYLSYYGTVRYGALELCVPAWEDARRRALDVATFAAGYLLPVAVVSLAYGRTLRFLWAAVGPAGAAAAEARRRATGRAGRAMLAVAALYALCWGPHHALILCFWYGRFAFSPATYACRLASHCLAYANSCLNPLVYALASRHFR
NR2E3 ag-1 – activates human NR2E3 receptor. Q9Y5X4. AID 602229. CHO-S Gal4-NCOR/VP16-NR2E3 two-hybrid, luciferase. inhibition of corepressor binding, % at 3.98 µM. actives 0.35% (n = 360,000);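 active = inhibition above the mean of all tested compounds plus 3 SD, cut at about 70% in these data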;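 note: 0% = DMSO with NR2E3 transfected cells and 100% = cells lacking NR2E3 construct; higher means lower luciferase signal from less NR2E3 corepressor binding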
697 NFkB inh – lowers PMA/ionomycin-induced NF-kB signal in 697 B cells. inhibition, % at 4 µM. 697 B-cell NF-kB luciferase reporter, 16 h. actives 0.33% (n = 330,000); in the data active = inhibition above about 35%
NR2E3 ag-2 – agonists of human nuclear receptor NR2E3. actives 0.12% (n = 320,000). inhibition of corepressor binding, % at 4.78 µM. Q9Y5X4. GST-NR2E3/biotin-RetCOR TR-FRET, 1536-well;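 active = percent inhibition above the cutoff of mean plus 3 SD of all tested compounds, set per screening campaign, cut at about 20% in these data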;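 note: 0% = DMSO wells and 100% = biotin wells as full block of FRET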
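System: GST-tagged NR2E3 plus biotinylated RetCOR corepressor; Amount: 1.35 nM GST-tagged NR2E3 final; Dosing: single nominal compound dose of 4.8 µM; Schedule: 5 h incubation at 4 °C; Technique: TR-FRET with europium anti-GST and streptavidin-D2, 340 nm excitation; Controls: biotin wells as high control, 0.6% DMSO wells as low control.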
Jurkat NFkB inh – lowers PMA/ionomycin-induced NF-kB signal in Jurkat cells; PMA/ionomycin-induced NF-kB luciferase reporter, luminescence; actives 0.53% (n = 330,000); AID 435003; inhibition, % at 4 µM; in the data active = inhibition above about 50%
GalR3 antag conf – GalR3 (human) antagonism, confirmation | actives 59% (n = 1,600) | inhibition, % at 3 µM | HEK293 GalR3 CNG cAMP biosensor, membrane potential fluorescence; galR3 fused to GalR1 carboxy tail; challenged with forskolin and galanin at EC90 | shares compounds with GalR3 antag | AID 652245;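 active = inhibition above the primary screen's cutoff, the mean inhibition of all screened compounds plus 3 SD, cut at about 13% in these data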;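 note: 0% = forskolin plus galanin and 100% = forskolin alone with DMSO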
HEK-CNG parental – parental cell agonism counter-screen for GalR3 antagonists | shares compounds with GalR3 antag | activation, % at 3 µM | HEK293-CNG parental cells, cAMP membrane potential fluorescence; normalised: DMSO wells 0%, forskolin wells 100% | actives 10% (n = 1,600); in the data active = activation above about 1.3%
* = called active by the depositor; · = no result given. Hits are enriched below; roughly 1.5% of the tested compounds scored in any of these assays.

SMILES	GASC-1 inh	GalR3 antag	NR2E3 ag-1	697 NFkB inh	NR2E3 ag-2	Jurkat NFkB inh	GalR3 antag conf	HEK-CNG parental
COc1ccc(/C=C2\SC(=O)N(CCNC(=O)C3=COCCO3)C2=O)cc1	12	31*	-77	-184	-1	34	21*	0
CC(C)CNc1ncnc2c1ncn2[C@H]1CN(Cc2cccc3ccccc23)C[C@@H](CO)O1	·	-7	-13	·	·	·	·	·
CCOCCCNC(=S)N1CCN(c2nc(-c3ccc(F)cc3)cs2)CC1	-11	37*	-1	-3	0	20	88*	-1
CO[C@H]1O[C@H](C)[C@@H](O)C[C@H]1NC(=O)OCc1ccccc1	-4	-10	-5	-6	3	1	·	·
CC(=O)OCCNc1cc(Sc2nc3ccccc3[nH]2)c2nonc2c1[N+](=O)[O-]	14	46*	26	·	2	·	32*	0
Cc1cccc(-n2c(SCC(=O)N3CC(=O)Nc4ccccc43)nc3ccccc3c2=O)c1	-10	15*	-37	25	-2	5	3	1
O=C1N=c2ccccc2=C1c1sc(=S)n(-c2ccc(O)cc2)c1O	20	13*	-5	-3	0	-12	7	-2
C=CC[C@@H](Cc1ccc(F)cc1)C(=O)OC[C@H]1CCCN1C(=O)[C@H](CC=C)CC(=O)NCCO	-5	14*	15	-5	·	-12	4	0
CC(=O)Nc1ccc(S(=O)(=O)NCC(=O)OCC(=O)N2CCc3ccccc32)cc1	-2	13*	18	-6	2	-7	0	0
Cc1cccc(NC(=O)CN(C)S(=O)(=O)c2ccc(-c3ccc(=O)[nH]n3)s2)c1C	-3	80*	-41	-4	-1	8	12	0
O=C(Nc1ccc(Cl)cc1)c1ccc(CN2CCc3ccccc3C2)cc1	1	108*	-101	-52	-1	21	102*	0
S=C1NNC2(NN1)C1CC3CC(C1)CC2C3	7	15*	-28	4	0	-13	3	0
Cc1cc(C)c2nc(N3C(=O)C(O)=C(C(=O)c4ccco4)C3c3cccc(O)c3)sc2c1 (configuration not stated)	-3	14*	-53	-16	4	-23	9	0
CN(CC(=O)Nc1cccc(F)c1)C(=O)c1ccc(N2CCCCCC2)c([N+](=O)[O-])c1	5	0	-2	-11	-2	-8	·	·
Cc1ccc([N+](=O)[O-])cc1S(=O)(=O)N1CCCC1	1	·	1	-23	-2	0	0	0
O=C(O)Cc1csc(-c2cccc(F)c2)n1	-2	·	1	14	-1	1	0	0
COc1cc2c(cc1OC)CN(C(=O)Cc1c(F)cccc1Cl)CC2	-8	-9	-1	-2	-1	7	·	·
C#CCOCCOCCOCCNc1nc(N2CCN(C(=O)[C@H]([C@@H](C)CC)n3cc(CCC(=O)O)nn3)CC2)nc(N2CCN(C(=O)[C@H](CCCCN)n3cc(CCC(=O)O)nn3)CC2)n1	·	·	5	·	·	·	-3	0
CCOC(=O)C1=C(C)NC2=C(C(=O)CCC2)C1c1cn(Cc2ccc(Cl)cc2Cl)nc1-c1ccccc1 (configuration not stated)	7	16*	-15	21	2	0	13*	6.2*
Cc1c(C(=O)O)c(C(=O)O)c2n1CCS2	0	-3	1	12	1	-11	·	·
COc1ccc(/C=C2\OC(=O)c3c(OC)cccc32)cc1OC	6	62*	-150	-148	5	-45	20*	0
COc1cc(C(=O)NC2CCN(C)CC2)ccc1Nc1ncc2c(n1)N(C1CCCCC1)CCC(=O)N2C	·	19*	-2	·	·	·	13*	0
CCCCCc1ccc(-c2cn(Cc3ccc(C(=O)c4ccccc4)cc3)nn2)cc1	3	-4	-14	-36	-5	39	·	·
Cc1ccccc1NC(=O)CN(C)S(=O)(=O)c1ccc(-c2ccc(=O)[nH]n2)s1	-17	7	-15	-18	1	-17	·	·
N#Cc1ccc(OCC(=O)NNC(=S)NC2CCCCC2)cc1	1	-5	-7	-11	-4	-25	·	·
SMILES	GASC-1 inh	GalR3 antag	NR2E3 ag-1	697 NFkB inh	NR2E3 ag-2	Jurkat NFkB inh	GalR3 antag conf	HEK-CNG parental
N#CCC(CNc1ncc(C(F)(F)F)cc1Cl)OC(=O)c1ccc(Cl)cc1 (configuration not stated)	7	-6	-2	-2	1	43	·	·
COc1ccc(-c2coc3c(C(=O)NCc4ccc(F)c(F)c4)cccc23)c(C)c1	·	-8	30	·	·	·	·	·
COc1cc(CC2COC(=O)C2(O)Cc2ccc(O)c(OC)c2)ccc1O (configuration not stated)	-22	48*	28	-14	-3	12	9	0
CC(C)(C)C(Cn1ccnc1)NC(=O)c1ccc2nc(C3CC3)oc2c1 (configuration not stated)	8	-4	-42	-31	1	14	·	·
COc1cc(CCC(=O)N2CCN(c3ncccn3)CC2)cc(OC)c1OC	21	0	-27	6	-2	8	·	·
CCOC(=O)c1cnc(-n2nc(C)cc2C)nc1NCCO	0	1	12	-11	1	1	·	·
Oc1cc2c(c(Cl)c1O)CCNCC2c1ccccc1 (configuration not stated)	-6	26*	-28	4	3	-10	32*	1
COc1ccc(-c2c3c(cc4ncn(Cc5ccccc5)c24)COC3=O)cc1	-2	27*	-37	10	3	-5	52*	0
CCC(C)NS(=O)(=O)c1ccc(S(=O)(=O)N(CCc2ccc(OC)c(OC)c2)Cc2cccs2)cc1 (configuration not stated)	8	26*	6	-5	0	21	56*	-1
COc1ccc(NS(=O)(=O)c2ccc(OC)c(N(C)S(=O)(=O)c3ccc(Cl)cc3)c2)cc1	3	25*	40	-48	-2	13	62*	0
Cc1cc(/C=N/NC(=O)c2cc3ccccc3o2)c(C)n1C	1	-6	-23	6	1	-2	·	·
O=[N+]([O-])c1ccc(-c2ccc(S(=O)(=O)NCCN3CCCC3)cc2)cc1	-10	41*	0	-28	-2	34	10	0
Fc1cc2ncn(Cc3ccccc3)c2cc1F	6	·	-8	13	2	-14	2	0
O=C(Nc1ccccc1C(=O)NC1CC1)c1ccccc1F	-9	-6	25	6	·	16	·	·
